In article PMC10228170 (Journal of Pharmaceutical and Biomedical Analysis, 2023):
Like-named read-outs stand apart in the source and are kept apart here. Marks after values point to notes of the source that are not given here.

Assays:
[1] = assay type: in vivo; conditions: rat
Method in brief: (§1)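 Male Sprague-Dawley rats (200 ± 50 g) were fasted 12 h and anaesthetised with urethane 1 g/kg i.p. A blood probe (1.2 cm) sat in the jugular vein and a brain probe (0.7 cm) in the striatum (+0.2 AP, +3.0 ML, −7.5 DV from bregma). Both were perfused with ACD at 2.0 µL/min. Test compound 100 mg/kg i.v. via femoral vein. Dialysates collected every 20 min for 6 h; UHPLC-MS/MS (MRM); noncompartmental parameters; AUC ratios; n = 6.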

[2] = prodrug molnupiravir, metabolized to NHC in vivo; cited from earlier work
[3] = Pharmacokinetics of molnupiravir and NHC in rat blood and brain; assay type: in vivo; conditions: for concentration at 140 min: intravenous
Method in brief: as §1

[4] = assay type: in vivo; conditions: male, Sprague-Dawley, rat, iv, 100 mg/kg
Method in brief: as §1

[5] = male, Sprague-Dawley, blood (microdialysate), iv, 100 mg/kg
[6] = male, Sprague-Dawley, blood dialysate, iv, 100 mg/kg
[7] = male, Sprague-Dawley, brain (striatum microdialysate), iv, 100 mg/kg
[8] = male, Sprague-Dawley, brain (striatum) dialysate, iv, 100 mg/kg
[9] = male, Sprague-Dawley, rat, blood (microdialysate), iv, 100 mg/kg
[10] = male, Sprague-Dawley, rat, brain (striatum microdialysate), iv, 100 mg/kg
[11] = brain (striatum microdialysate)

CC(C)C(=O)OC[C@H]1O[C@@H](n2ccc(NO)nc2=O)[C@H](O)[C@@H]1O [Molnupiravir, molnupiravir]
MRT [1, 5]: 1.28 h
clearance [1, 5]: 16 ± 1.28 mL/min/kg
AUC [1, 6]: 110000 ng·h/mL
Cmax [1, 6]: 199 ± 16.9 µg/mL
half-life [1, 6]: 132 ± 32 min
MRT [1, 7]: 3.97 h
Tmax [1, 7]: 40 min
AUC [1, 8]: 1790 ng·h/mL
Cmax [1, 8]: 0.79 ± 0.22 µg/mL
half-life [1, 8]: 148 ± 34 min
AUCbrain/AUCblood (blood-to-brain transfer ratio) ([1]; molnupiravir 100 mg/kg i.v. + BNPP 50 mg/kg i.v.): 0.02 ± 0.004^a
bioavailability [2]: more than 90%
AUC [3, 9]: 57200 ng·h/mL
Cmax [3, 9]: 192 ± 24.1 µg/mL
clearance [3, 9]: 32.1 ± 4.45 mL/min/kg
half-life [3, 9]: 9 ± 2 min
concentration at 140 min ([3]; male, Sprague-Dawley, rat, blood dialysate, 100 mg/kg): 49.2 ng/mL
MRT ([3]; male, Sprague-Dawley, rat, blood dialysate, iv, 100 mg/kg): 18 min
AUC [3, 10]: 318 ng·h/mL
Cmax [3, 10]: 0.39 ± 0.1 µg/mL
half-life [3, 10]: 10 ± 1 min
concentration at 140 min ([3]; male, Sprague-Dawley, rat, brain (striatum) dialysate, 100 mg/kg): 103 ng/mL
MRT ([3]; male, Sprague-Dawley, rat, brain (striatum) dialysate, iv, 100 mg/kg): 35 min
Tmax ([3]; male, Sprague-Dawley, rat, brain (striatum) dialysate, iv, 100 mg/kg, Tmax, rat brain, molnupiravir 100 mg/kg i.v. alone): 40 min
time of biotransformation of molnupiravir to NHC ([3]; rat blood, molnupiravir 100 mg/kg i.v.): ≤ 20 min
AUCbrain/AUCblood (blood-to-brain transfer ratio) ([3]; rat, molnupiravir 100 mg/kg i.v. alone): 0.005 ± 0.001^b
AUC ([4]; blood (microdialysate)): 77400 ng·h/mL
Cmax ([4]; blood (microdialysate)): 185 ± 18.7 µg/mL
MRT ([4]; blood (microdialysate)): 29 min
clearance ([4]; blood (microdialysate)): 21.7 ± 0.66 mL/min/kg
half-life ([4]; blood (microdialysate)): 35 ± 10 min
AUC [4, 11]: 755 ng·h/mL
MRT [4, 11]: 53 min
Tmax [4, 11]: 40 min
half-life [4, 11]: 68 ± 22 min
Cmax ([4]; brain (striatum) dialysate): 0.5 ± 0.09 µg/mL
